Test results published in ChEMBL document CHEMBL1127433, “N6-substituted adenosine receptor agonists. Synthesis and pharmacological activity as potent antinociceptive agents” (J Med Chem, 1994).
Active and inactive are the calls of the source. The rule behind the calls is not given here.

Experiments:
[1] = target: Adenosine A2 receptor (Rattus norvegicus, UniProt P29276+P30543); assay: Binding affinity for adenosine A2 receptor in vitro using rat striatal membrane.; format: cell membranes
How it was run: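 Rat striatal membranes in 50 mM Tris-HCl, 10 mM MgCl2, pH 7.7, adenosine deaminase treated (1 U/mL, 30 min). Incubated with [3H]NECA (4 nM, 50 μL) plus 0.11 μM cyclopentyladenosine and competitor for 60 min at 25 °C. Nonspecific binding defined with 5 μM NECA. GF/B filtration, scintillation counting, triplicate. IC50 from log-logit regression, Ki via Cheng-Prusoff, one experiment.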

[2] = target: T1, Adenosine A2 receptor (Rattus norvegicus) (UniProt P29276+P30543); assay: Percent displacement from adenosine A2 receptor at 10e-7 M in rat striatal membrane in vitro.; format: cell membranes; settings: Striatum
[3] = target: T2, Adenosine receptor A1 (Rattus norvegicus) (UniProt P25099); assay: Percent displacement from adenosine A1 receptor at 10e-5 M in rat brain membrane in vitro.; format: cell membranes
T2 sequence (whole entry): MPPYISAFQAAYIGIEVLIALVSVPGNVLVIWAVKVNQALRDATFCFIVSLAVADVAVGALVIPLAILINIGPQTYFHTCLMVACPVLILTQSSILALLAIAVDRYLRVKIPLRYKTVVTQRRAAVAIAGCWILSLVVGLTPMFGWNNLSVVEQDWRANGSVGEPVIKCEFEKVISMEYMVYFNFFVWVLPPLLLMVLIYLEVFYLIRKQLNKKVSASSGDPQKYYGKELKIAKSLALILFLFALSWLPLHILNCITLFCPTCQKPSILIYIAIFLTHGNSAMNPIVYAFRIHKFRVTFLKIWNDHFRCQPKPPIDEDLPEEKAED

[4] = system: Mus musculus; assay: Effective dose for phenylbenzoquinone-induced writhing in mice after peroral administration expressed as analgesic activity.; format: functional
How it was run: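 Mice dosed orally (0.5 mL/20 g); 1 h later given 0.02% phenylbenzoquinone in hydroalcoholic solution ip (0.20-0.24 mL). Writhings and stretches counted from minute 5 to minute 10. Six animals per group. Inhibition taken against the control mean; ED50 (50% decrease) by linear regression.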

[5] = target: T2, Adenosine receptor A1 (Rattus norvegicus); assay: Percent displacement from adenosine A1 receptor at 10e-7 M in rat brain membrane in vitro.; format: cell membranes
[6] = target: T3, Adenosine receptor A1 (Rattus norvegicus, UniProt P25099); assay: Binding affinity for adenosine A1 receptor in vitro using rat brain membranes.; format: cell membranes
T3 sequence (P25099 whole entry): T2 sequence (whole entry)
How it was run: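 Whole rat brain membranes, homogenized in 50 mM Tris-HCl pH 7.4 and spun at 1090g then 48000g, pretreated with adenosine deaminase 1 U/mL for 30 min. Nonspecific binding defined with 10 μM PIA. Separated by GF/B filtration and scintillation counted, in triplicate. IC50 from log-logit regression, Ki via Cheng-Prusoff, one experiment.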

[7] = target: T1, Adenosine A2 receptor (Rattus norvegicus); assay: Percent displacement from adenosine A2 receptor at 10e-5 M in rat striatal membrane in vitro.; format: cell membranes

Row | SMILES | Ki [1] [nM] | Displacement [2] [%] | Displacement [3] [%] | Displacement [5] [%] | Ki [6] [nM] | Displacement [7] [%] | ED50 ([4]; po) [mg/kg] | ED50 [4]
1 | CC(C)n1cc(CCNc2ncnc3c2ncn3[C@@H]2O[C@H](C(=O)NC3CC3)[C@@H](O)[C@H]2O)c2ccccc21 | 390 | 14 | 87 | 4 | 120 | 91 | 1.6 | –
2 | Cc1ccc(C)c(Cn2cc(CC(C)Nc3ncnc4c3ncn4C3O[C@H](C(=O)NC4CC4)[C@@H](O)[C@H]3O)c3ccccc32)c1 (some centres not stated) | 2200 | 9 | 96 | 21 | 180 | 84 | 3.6 | –
3 | COc1ccc2c(c1)c(CCNc1ncnc3c1ncn3C1O[C@H](C(=O)NC3CC3)[C@@H](O)[C@H]1O)cn2Cc1cc(C)ccc1C (some centres not stated) | – | 17 | 100 | 16 | – | 91 | 46.3 | –
4 | Cc1ccc(C)c(Cn2cc(CCNc3ncnc4c3ncn4C3O[C@H](C(=O)NC4CC4)[C@@H](O)[C@H]3O)c3ccccc32)c1 (some centres not stated) | 670 | 9 | 93 | 26 | 140 | 85 | 2.4 | –
5 | Cc1ccc(C)c(Cn2cc(CCNc3ncnc4c3ncn4[C@@H]3O[C@H](C(=O)NC4CC4)[C@@H](O)[C@H]3O)c3cc(C)ccc32)c1 | 890 | 3 | 100 | 50 | 62 | 70 | 0.9 | –
6 | O=C(NC1CC1)[C@H]1OC(n2cnc3c(NCCc4c(-c5ccccc5)[nH]c5ccccc45)ncnc32)[C@H](O)[C@@H]1O (some centres not stated) | – | 10 | 84 | 20 | – | 71 | 27.1 | –
7 | COc1ccccc1Cn1cc(CCNc2ncnc3c2ncn3C2O[C@H](C(=O)NC3CC3)[C@@H](O)[C@H]2O)c2ccccc21 (some centres not stated) | 810 | 23 | 100 | 42 | 170 | 89 | 2.3 | –
8 | Cc1c(CCNc2ncnc3c2ncn3[C@@H]2O[C@H](C(=O)NC3CC3)[C@@H](O)[C@H]2O)c2ccccc2n1C1CCCC1 | 2180 | 6 | 77 | 15 | 895 | 92 | 0.5 | –
9 | Cc1ccccc1Cn1cc(CCNc2ncnc3c2ncn3C2O[C@H](C(=O)NC3CC3)[C@@H](O)[C@H]2O)c2ccccc21 (some centres not stated) | – | 27 | 98 | 40 | – | 93 | < 3 | –
10 | O=C(NC1CC1)[C@H]1OC(n2cnc3c(NCCc4cn(Cc5ccccn5)c5ccccc45)ncnc32)[C@H](O)[C@@H]1O (some centres not stated) | 390 | – | – | – | 39 | – | – | –
11 | Cc1ccc(C)c(Cn2cc(CCNc3ncnc4c3ncn4C3O[C@H](C(=O)NCCN4CCOCC4)[C@@H](O)[C@H]3O)c3ccccc32)c1 (some centres not stated) | – | 0 | 5 | 5 | – | 19 | > 60 | –
12 | Cn1cc(CCNc2ncnc3c2ncn3C2O[C@H](C(=O)NC3CC3)[C@@H](O)[C@H]2O)c2ccccc21 (some centres not stated) | 270 | 29 | 99 | 76 | – | 91 | 3 | –
13 | Cc1ccc(C)c(Cn2cc(C(C)CNc3ncnc4c3ncn4[C@@H]3O[C@H](C(=O)NC4CC4)[C@@H](O)[C@H]3O)c3ccccc32)c1 (some centres not stated) | 2500 | 0 | 97 | 28 | 200 | 61 | 0.9 | –
14 | O=C(NC1CC1)[C@H]1OC(n2cnc3c(NCCc4cn(CCN5CCOCC5)c5ccccc45)ncnc32)[C@H](O)[C@@H]1O (some centres not stated) | – | 20 | 100 | 52 | – | 88 | > 30 | –
15 | CC(Cc1cn(C2CCCC2)c2ccccc12)Nc1ncnc2c1ncn2C1O[C@H](C(=O)NC2CC2)[C@@H](O)[C@H]1O (some centres not stated) | – | 21 | 96 | 45 | – | 85 | 2.2 | –

Continued, in another order:

Row | Ki [1] [nM] | Displacement [2] [%] | Displacement [3] [%] | Displacement [5] [%] | Ki [6] [nM] | Displacement [7] [%] | SMILES | ED50 ([4]; po) [mg/kg] | ED50 [4]
16 | – | 7 | 56 | 5 | – | 60 | Cc1ccc(C)c(Cn2c(C)c(CCNc3ncnc4c3ncn4C3O[C@H](C(=O)NC4CC4)[C@@H](O)[C@H]3O)c3ccccc32)c1 (some centres not stated) | 1.2 | –
17 | 270 | 41 | 99 | 35 | 40 | 94 | O=C(NC1CC1)[C@H]1OC(n2cnc3c(NCCc4cn(Cc5ccccc5)c5ccccc45)ncnc32)[C@H](O)[C@@H]1O (some centres not stated) | 18.1 | –
18 | 760 | 5 | 99 | 33 | 170 | 92 | CN(C)c1ccccc1Cn1cc(CCNc2ncnc3c2ncn3C2O[C@H](C(=O)NC3CC3)[C@@H](O)[C@H]2O)c2ccccc21 (some centres not stated) | 1.9 | –
19 | 58 | 53 | 100 | 96 | 7.5 | 95 | O=C(NC1CC1)[C@H]1O[C@@H](n2cnc3c(NCCc4cn(CCN5CCCC5)c5ccccc45)ncnc32)[C@H](O)[C@@H]1O | 44.2 | –
20 | 280 | 17 | 100 | 56 | 39 | 80 | C=CCn1cc(CCNc2ncnc3c2ncn3C2O[C@H](C(=O)NC3CC3)[C@@H](O)[C@H]2O)c2ccccc21 (some centres not stated) | 5.3 | –
21 | 350 | 28 | 96 | 21 | 110 | 90 | O=C(NC1CC1)[C@H]1O[C@@H](n2cnc3c(NCCc4cn(C5CCCC5)c5ccccc45)ncnc32)[C@H](O)[C@@H]1O | 1.5 | –
22 | 660 | 10 | 99 | 47 | 150 | 77 | Cc1ccc(C)c(Cn2cc(CCNc3ncnc4c3ncn4[C@@H]3O[C@H](C(=O)NC4CC4)[C@@H](O)[C@H]3O)c3cc(Cl)ccc32)c1 | 6.3 | –
23 | 370 | 19 | 98 | 61 | 23 | 90 | COCCn1cc(CCNc2ncnc3c2ncn3[C@@H]2O[C@H](C(=O)NC3CC3)[C@@H](O)[C@H]2O)c2ccccc21 | 1.2 | –
24 | 320 | 30 | 98 | 46 | 50 | 91 | O=C(NC1CC1)[C@H]1OC(n2cnc3c(NCCc4cn(Cc5ccc(Cl)cc5)c5ccccc45)ncnc32)[C@H](O)[C@@H]1O (some centres not stated) | 0.9 | –
25 | 3000 | 0 | 80 | 12 | 1400 | 68 | CNC(=O)[C@H]1O[C@@H](n2cnc3c(NCCc4cn(Cc5cc(C)ccc5C)c5ccccc45)ncnc32)[C@H](O)[C@@H]1O | 10.2 | –
26 | 2600 | 0 | 87 | 17 | 510 | 61 | Cc1ccc(C)c(Cn2cc(CCNc3ncnc4c3ncn4[C@@H]3O[C@H](C(N)=O)[C@@H](O)[C@H]3O)c3ccccc32)c1 | > 30 | –
27 | – | 35 | 92 | 15 | – | 91 | OC[C@H]1OC(n2cnc3c(NCCc4cn(Cc5c(Cl)cccc5Cl)c5ccccc45)ncnc32)[C@H](O)[C@@H]1O (some centres not stated) | – | inactive
28 | – | 6 | 100 | 47 | – | 82 | O=C(NC1CC1)[C@H]1OC(n2cnc3c(NCCc4cn(Cc5ccc(Cl)s5)c5ccccc45)ncnc32)[C@H](O)[C@@H]1O (some centres not stated) | 26.2 | –
29 | – | 59 | 98 | 42 | – | 100 | COc1ccc(Cn2cc(CCNc3ncnc4c3ncn4C3O[C@H](C(=O)NC4CC4)[C@@H](O)[C@H]3O)c3ccccc32)cc1 (some centres not stated) | 71.6 | –
